In ChEMBL document CHEMBL1255568, “Amino derivatives of indole as potent inhibitors of isoprenylcysteine carboxyl methyltransferase” (J Med Chem, 2010):

Columns and labels:
[1] = molecular target: Protein-S-isoprenylcysteine O-methyltransferase (Homo sapiens, UniProt O60725); assay: Inhibition of recombinant ICMT expressed in Sf9 cells using [3H] AdoMet after 20 mins by scintillation counting
In short: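 Sf9 membranes carrying recombinant Icmt (1.0 μg protein) in 100 mM Hepes pH 7.4, 5 mM MgCl2, 100 μM EDTA. Preincubated with compound (final DMSO 2% v/v) for 20 min at 37 °C. Reaction started with final 1 μM biotin-farnesyl-L-cysteine and 0.5 μM [3H]AdoMet, run 20 min at 37 °C, then stopped with Tween 20. Product captured overnight at 4 °C on streptavidin beads, washed, and counted by scintillation. Mean ± SD of 3 or more determinations.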

MDA-MB-231 = assay: Antiproliferative activity against human MDA-MB-231 cells after 72 hrs by colorimetric tetrazolium assay; format: functional, cell-based; conditions: MDA-MB-231, 72 h
In short: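 MDA-MB-231 cells grown in DMEM with 10% FBS and penicillin/streptomycin at 37 °C, 5% CO2, used within passages 10-25. Seeded at 2400 cells/well in DMEM with 5% FBS for 24 h, then exposed to compound (final DMSO 0.5% v/v) for 72 h. MTS-type tetrazolium reagent added for 2 h at 37 °C, absorbance read at 490 nm, blank subtracted. Triplicate wells. IC50 from sigmoidal viability curve, mean of at least two determinations.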

Sequence of Protein-S-isoprenylcysteine O-methyltransferase (O60725 whole entry): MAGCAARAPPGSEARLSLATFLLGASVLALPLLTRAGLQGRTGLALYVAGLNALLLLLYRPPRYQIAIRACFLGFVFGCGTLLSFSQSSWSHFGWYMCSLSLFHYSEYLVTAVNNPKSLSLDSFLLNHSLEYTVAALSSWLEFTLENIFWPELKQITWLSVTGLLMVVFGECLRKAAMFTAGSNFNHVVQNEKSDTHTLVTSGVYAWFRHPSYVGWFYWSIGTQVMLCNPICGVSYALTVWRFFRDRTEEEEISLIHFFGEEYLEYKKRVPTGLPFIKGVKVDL

Row | IC50 [1] | IC50 (MDA-MB-231) | Structure (SMILES)
1 | 67 µM | 74 µM | CCN(CC)Cc1cn(CC=C(C)C)c2ccccc12
2 |  | > 100 µM | CC(C)=CCn1cc(CC(N)=O)c2cc(F)ccc21
3 | 0.9 µM | 6.1 µM | CCCCCCCCn1cc(CN2CCN(C)CC2)c2cc(-c3cccc(C)c3)ccc21
4 |  | 20.7 µM | CCCCCCCCn1cc(CCC(N)=O)c2cc(-c3cccc(C)c3)ccc21
5 | 76 µM | > 100 µM | CCCCCCCCn1cc(CC(=O)OC)c2cc(-c3cccc(C)c3)ccc21
6 | 1.8 µM | 30 µM | CCCCCCCCn1cc(CNC(C)=O)c2cc(-c3cccc(C)c3)ccc21
7 | 1 µM | 21.2 µM | CCCCCCCCn1cc(CC(N)=O)c2cc(-c3ccccc3C)ccc21
8 | 1.9 µM | 22.4 µM | CCCCCCCCn1cc(CC(N)=O)c2cc(-c3cccc(OC)c3)ccc21
9 |  | > 100 µM | CC(C)=CCn1ccc2cc(-c3cccc(C)c3)ccc21
10 | 2.4 µM | 3.8 µM | CCN(CC)Cc1cn(CC=C(C)C)c2ccc(-c3cccc(C)c3)cc12
11 | 1.8 µM | 26 µM | CCCCCCCCn1cc(CC(N)=O)c2cc(-c3ccccc3)ccc21
12 | 2.1 µM | 3.9 µM | CC(C)=CCn1cc(CN2CCCCC2)c2cc(-c3cccc(C)c3)ccc21
13 |  | 34 µM | CC(C)=CCn1cc(CN2CCOCC2)c2cc(-c3cccc(C)c3)ccc21
14 | 6.5 µM | 50 µM | CCCCCCCCn1cc(CC(N)=O)c2ccccc21
15 | 4.1 µM | 7.2 µM | CCCCCCCCn1cc(CN(CC)CC)c2cc(F)ccc21
16 | 35 µM | 32 µM | CCN(CC)Cc1cn(CC=C(C)C)c2ccc(F)cc12
17 | 7.7 µM | 28.5 µM | CC(C)=CCn1cc(CC(N)=O)c2cc(-c3cccc(C)c3)ccc21
18 | 1 µM | 10.6 µM | CC(C)=CCC/C(C)=C/Cn1cc(CC(N)=O)c2cc(-c3cccc(C)c3)ccc21
19 | > 100 µM | > 100 µM | CCCCCCCCn1ccc2cc(-c3cccc(C)c3)ccc21
20 | 0.7 µM | 2.9 µM | CCCCCCCCn1cc(CN)c2cc(-c3cccc(C)c3)ccc21
21 | 1.3 µM | 6.8 µM | CCCCCCCCn1cc(CN(C)C)c2cc(-c3cccc(C)c3)ccc21
22 | 0.8 µM | 13 µM | CCCCCCCCn1cc(CN(CCC)CCC)c2cc(-c3cccc(C)c3)ccc21
23 | 0.9 µM | 5.3 µM | CCCCCCCCn1cc(CN(C)C(C)C)c2cc(-c3cccc(C)c3)ccc21
24 | 0.5 µM | 5.1 µM | CCCCCCCCn1cc(CN2CCCC2)c2cc(-c3cccc(C)c3)ccc21
25 | 0.7 µM | 4.9 µM | CCCCCCCCn1cc(CN2CCCCC2)c2cc(-c3cccc(C)c3)ccc21
26 | 2.5 µM | 17.2 µM | Cc1cccc(-c2ccc3c(c2)c(CC(N)=O)cn3Cc2cccc(C(F)(F)F)c2)c1
27 | 1 µM |  | CCCCCCCCn1cc(CC(N)=O)c2cc(-c3ccc(C)cc3)ccc21

Further lines, the compound ahead of its results:

Row | Structure (SMILES) | IC50 [1] | IC50 (MDA-MB-231)
28 | CCCCCCCCn1cc(CN2CCOCC2)c2cc(-c3cccc(C)c3)ccc21 | 2.7 µM | 24.5 µM
29 | CCCCCCCCn1cc(C(N)=O)c2cc(-c3cccc(C)c3)ccc21 |  | > 100 µM
30 | CCCCCCCCn1cc(CC(=O)OCC)c2cc(-c3cccc(C)c3)ccc21 | > 100 µM | > 100 µM
31 | CCCCCCCCn1cc(CNS(C)(=O)=O)c2cc(-c3cccc(C)c3)ccc21 | 1.2 µM | 17.5 µM
32 | CCCCCCCCn1cc(CN(CC)CC)c2cc(-c3ccccc3C)ccc21 | 0.6 µM | 5.5 µM
33 | CCCCCCCCn1cc(CN(CC)CC)c2cc(-c3ccc(C)cc3)ccc21 | 0.6 µM | 3.4 µM
34 | CCCCCCCCn1cc(CC(N)=O)c2cc(F)ccc21 |  | 70 µM
35 | CCCCCCCCn1cc(CC(=O)N(CC)CC)c2cc(-c3cccc(OC)c3)ccc21 | 0.8 µM | 52 µM
36 | CCCCCCCCn1cc(CC(=O)N(CC)CC)c2cc(-c3cccc(OCC)c3)ccc21 | 1 µM | 26.8 µM
37 | CCCCCCCCn1cc(CC(=O)N(C)C)c2cc(-c3cccc(C)c3)ccc21 | 1.5 µM | 31 µM
38 | CCCCCCCCn1cc(CC(=O)N(CC)CC)c2cc(-c3cccc(C)c3)ccc21 | 1.4 µM | 27 µM
39 | CCCCCCCCn1cc(CC(=O)N2CCCC2)c2cc(-c3cccc(C)c3)ccc21 | 1.2 µM | 15.6 µM
40 | CCCCCCCCn1cc(CC(=O)N2CCCCC2)c2cc(-c3cccc(C)c3)ccc21 | 1.8 µM | 28.9 µM
41 | CCCCCCCCn1cc(CC(=O)N2CCN(C)CC2)c2cc(-c3cccc(C)c3)ccc21 |  | 19.7 µM
42 | CCCCCCCCn1cc(CN(CC)CC)c2cc(-c3cccc(C)c3)ccc21 | 0.7 µM | 3.6 µM
43 | CCCCCCCCn1cc(CN(C(C)C)C(C)C)c2cc(-c3cccc(C)c3)ccc21 | 1.7 µM | 20.1 µM
44 | CCCCCCCCn1cc(CC(N)=O)c2cc(-c3cccc(OCC)c3)ccc21 | 1.3 µM | 18.7 µM
45 | Cc1cccc(-c2ccc3[nH]cc(CC(N)=O)c3c2)c1 | 33 µM | > 100 µM
